In ChEMBL document CHEMBL1828500, “Synthesis and biological evaluation of dihydroindeno and indeno [1,2-e] [1,2,4]triazolo [3,4-b] [1,3,4]thiadiazines as antimicrobial agents” (2011) one finds inhibition of growth, zone of inhibition and MIC data, which are given here for 9 compounds.

Type in all cases: functional
In assay [1] the test system is Aspergillus niger. Kind of assay: Antifungal activity against Aspergillus niger assessed as inhibition of mycelial growth at 4 mg/ml after 7 days. Particulars: 168 h, read-out: GI. An outline of the steps:
(§1)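 Poisoned food method. Molds grown on Sabouraud dextrose agar at 25 °C for 7 days to provide inocula. Molten SDA (45 °C) dosed with compound at 4.0 mg/mL in DMSO, then solidified. 8 mm fungal plugs from colony margins placed centrally. Incubated 25 °C for 7 days, in triplicate. % mycelial growth inhibition calculated from colony diameters versus DMSO control. Fluconazole served as positive control.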

Assay [2] has as its system Bacillus subtilis. Kind of assay: Antibacterial activity against Bacillus subtilis MTCC 121 at 2 mg/ml after 24 hrs by agar well diffusion method. To be noted: MTCC 121, 24 h, read-out: DIZ. An outline of the steps:
(§2)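 Cultures adjusted to 0.5 McFarland and left 15 min on agar for adsorption. 8 mm wells bored and loaded with compound at 2.0 mg/mL in DMSO. Incubated 37 °C for 24 h. Growth-inhibition zone diameter (mm) read with a zone scale and reported as the average. DMSO served as negative control and ciprofloxacin as positive control.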
For orientation: A growth-free zone around the sample is the usual read-out of agar diffusion tests.

Assay [3] deals with Escherichia coli. In words: Antibacterial activity against Escherichia coli MTCC 1652 after 24 hrs by agar well diffusion method. Particulars: MTCC 1652, 24 h. In outline: (§3)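 MIC by modified agar well diffusion. Two-fold serial dilutions (DMSO stock diluted in sterile distilled water), range 256 to 0.5, placed in wells in triplicate. Agar was pre-seeded with 100 standardized inoculum at 10⁶ cfu/mL. Incubated aerobically at 37 °C for 24 h. MIC taken as lowest concentration giving a clear zone, i.e. complete growth inhibition.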

The subject of assay [4] is Pseudomonas aeruginosa. Kind of assay: Antibacterial activity against Pseudomonas aeruginosa MTCC 741 after 24 hrs by agar well diffusion method. Particulars: MTCC 741, 24 h. In outline: as §3
Assay [5] has as its system Bacillus subtilis. In words: Antibacterial activity against Bacillus subtilis MTCC 121 after 24 hrs by agar well diffusion method. To be noted: MTCC 121, 24 h. In outline:
as §3

Assay [6] concerns Staphylococcus aureus. In words: Antibacterial activity against Staphylococcus aureus MTCC 96 after 24 hrs by agar well diffusion method. Particulars: MTCC 96, 24 h. An outline of the steps:
as §3

The subject of assay [7] is Aspergillus flavus. Kind of assay: Antifungal activity against Aspergillus flavus assessed as inhibition of mycelial growth at 4 mg/ml after 7 days. To be noted: 168 h, read-out: GI. In outline: as §1
For assay [8], the system named is Escherichia coli. Kind of assay: Antibacterial activity against Escherichia coli MTCC 1652 at 2 mg/ml after 24 hrs by agar well diffusion method. To be noted: MTCC 1652, 24 h, read-out: DIZ. An outline of the steps: as §2
In assay [9] the test system is Pseudomonas aeruginosa. Kind of assay: Antibacterial activity against Pseudomonas aeruginosa MTCC 741 at 2 mg/ml after 24 hrs by agar well diffusion method. To be noted: MTCC 741, 24 h, read-out: DIZ. In outline:
as §2

Assay [10] deals with Staphylococcus aureus. In words: Antibacterial activity against Staphylococcus aureus MTCC 96 at 2 mg/ml after 24 hrs by agar well diffusion method. Particulars: MTCC 96, 24 h, read-out: DIZ. An outline of the steps: as §2
Assay [11] has as its system Penicillium sp. Kind of assay: Antifungal activity against Penicillium sp. assessed as inhibition of mycelial growth at 4 mg/ml after 7 days. To be noted: 168 h, read-out: GI. An outline of the steps: as §1

The MIC is the smallest concentration in the dilution series that meets the test's criterion for growth inhibition. A low value points to a more susceptible organism.

Structures are written as SMILES. ≈ marks a conversion by molar mass, not a printed value.

As for `CCCc1nnc2n1N=C1c3cccc(C)c3CC1S2` (centres undefined), the inhibition of growth at 4000 µg/mL came to 58.8% in assay [1], 55.5% in assay [7] and 61.1% in assay [11]. The zone of inhibition at 2000 µg/mL is 21.6 mm in assay [2], 19.3 mm in assay [8], 17.6 mm in [9] and 25.3 mm in [10]. Further, the MIC in assay [3] is 64 µg/mL (≈ 225 µM); in [4] it was 64 µg/mL (≈ 225 µM); in assay [5], 32 µg/mL (≈ 113 µM); in assay [6], 16 µg/mL (≈ 56.3 µM).

Take `CCc1nnc2n1N=C1c3cccc(C)c3CC1S2` (centres undefined): the inhibition of growth at 4000 µg/mL worked out at 64.4% in [1], 63.3% in assay [7] and 65.5% in [11]. The zone of inhibition at 2000 µg/mL is 28 mm in assay [2], 21 mm in assay [8], 19.3 mm in assay [9] and 26.6 mm in [10]. The MIC was 32 µg/mL (≈ 118 µM) in assay [3], 32 µg/mL (≈ 118 µM) in assay [4], 4 µg/mL (≈ 14.8 µM) in assay [5] and 8 µg/mL (≈ 29.6 µM) in assay [6].

Regarding `Cc1cccc2c3nn4c(C(C)C)nnc4sc-3cc12`, the results for the inhibition of growth at 4000 µg/mL in assay [1], in [7] and in assay [11] were 65.5%, 61.1% and 63.3%, respectively. Besides, the zone of inhibition at 2000 µg/mL in [2] worked out at 19.3 mm; in assay [8] it was 15 mm; in [9] it was 14.6 mm; in [10], 17.6 mm. In addition, the MIC in assay [3] amounted to 128 µg/mL (≈ 453 µM); in assay [4], 256 µg/mL (≈ 907 µM); in assay [5], 64 µg/mL (≈ 227 µM); in assay [6] it was 128 µg/mL (≈ 453 µM).

As for `CC(C)c1nnc2n1N=C1c3ccccc3CC1S2` (centres undefined), the inhibition of growth at 4000 µg/mL in assay [1] came out at 53.3%; in assay [7], 51.1%; in [11], 51.1%. The zone of inhibition at 2000 µg/mL was found to be 24.6 mm in assay [2], 20.6 mm in [8], 19.3 mm in [9] and 28.6 mm in assay [10]. The MIC in assay [3] was determined as 64 µg/mL (≈ 237 µM); in assay [4], 32 µg/mL (≈ 118 µM); in assay [5], 16 µg/mL (≈ 59.2 µM); in assay [6], 4 µg/mL (≈ 14.8 µM).

With `Cc1cccc2c1CC1Sc3nnc(C(C)C)n3N=C21` (centres undefined), the inhibition of growth at 4000 µg/mL in [1] was 63.3%; in assay [7], 61.1%; in assay [11], 65.5%. Also, the zone of inhibition at 2000 µg/mL was found to be 27 mm in [2], 21.6 mm in assay [8], 20.3 mm in assay [9] and 28.6 mm in [10]. The MIC in [3] was 32 µg/mL (≈ 113 µM); in [4], 32 µg/mL (≈ 113 µM); in [5] it was 8 µg/mL (≈ 28.1 µM); in assay [6] it was 4 µg/mL (≈ 14.1 µM).

As to `Cc1cccc2c3nn4cnnc4sc-3cc12`, the inhibition of growth at 4000 µg/mL in assay [1] worked out at 71.1%; in assay [7], 68.8%; in assay [11], 66.6%. Further, the zone of inhibition at 2000 µg/mL was 28.6 mm in assay [2], 20.6 mm in assay [8], 18.3 mm in assay [9] and 25.3 mm in [10]. Also, the MIC was 64 µg/mL (≈ 266 µM) in [3], 128 µg/mL (≈ 533 µM) in assay [4], 4 µg/mL (≈ 16.6 µM) in [5] and 16 µg/mL (≈ 66.6 µM) in assay [6].

For the compound `Cc1cccc2c3nn4c(C)nnc4sc-3cc12`, the inhibition of growth at 4000 µg/mL in assay [1] is 53.3%; in assay [7] it was 50%; in assay [11], 51.1%. The zone of inhibition at 2000 µg/mL in assay [2] worked out at 18.6 mm; in assay [8] it was 18.6 mm; in assay [9], 15.6 mm; in [10], 20.3 mm. In addition, the MIC was found to be 64 µg/mL (≈ 252 µM) in assay [3], 128 µg/mL (≈ 503 µM) in [4], 64 µg/mL (≈ 252 µM) in assay [5] and 64 µg/mL (≈ 252 µM) in assay [6].

Consider `Cc1cccc2c1CC1Sc3nnc(C)n3N=C21` (centres undefined), for which the inhibition of growth at 4000 µg/mL in assay [1] worked out at 67.7%; in [7], 68.8%; in assay [11], 67.7%. Also, the zone of inhibition at 2000 µg/mL was determined as 31.3 mm in [2], 20.6 mm in assay [8], 18.6 mm in [9] and 27.6 mm in [10]. The MIC in [3] was 64 µg/mL (≈ 250 µM); in assay [4], 64 µg/mL (≈ 250 µM); in assay [5], 2 µg/mL (≈ 7.8 µM); in assay [6], 8 µg/mL (≈ 31.2 µM).

Regarding `CCc1nnc2n1N=C1c3ccccc3CC1S2` (centres undefined), the inhibition of growth at 4000 µg/mL in [1] amounted to 58.8%; in assay [7] it was 55.5%; in assay [11], 57.7%. Also, the zone of inhibition at 2000 µg/mL in assay [2] came to 21.6 mm; in [8], 18.3 mm; in assay [9] it was 16 mm; in [10], 25.3 mm. Further, the minimum inhibitory concentration (MIC) worked out at 64 µg/mL (≈ 250 µM) in assay [3], 128 µg/mL (≈ 499 µM) in assay [4], 32 µg/mL (≈ 125 µM) in assay [5] and 16 µg/mL (≈ 62.4 µM) in [6].
